Measurements of several laboratories.
Protocols differ between the studies behind these lines.
ADRA1B: Alpha-1B adrenergic receptor (ADRA1B, Homo sapiens, UniProt P35368)
PARP3: Protein mono-ADP-ribosyltransferase PARP3 (PARP3, Homo sapiens, UniProt Q9Y6F1)
Mapk1: Mitogen-activated protein kinase 1 (Mapk1, Mus musculus, UniProt P63085)

SMILES | target | assay | test system | setting | inhibition [%]
N#Cc1cc(Cn2c(N3CCCC3)nc3ccccc32)ccc1F | ADRA1B | ligand displacement | – | 10 µM | -7.54
O=C1NCCCc2ccc(F)cc21 | PARP3 | enzyme activity, inhibitor | – | 10 µM | 63
CCN(CC)CCNC(=O)c1c(C)[nH]c(/C=C2\C(=O)Nc3ccc(F)cc32)c1C | Mapk1 | enzyme activity, inhibitor | – | 10 µM | -14
Cn1cnc(Br)c1C1=CN(c2ncnc3[nH]cnc23)CCS1 | Myosin-IIIa (MYO3A, Homo sapiens, UniProt Q8NEV4) | enzyme activity, inhibitor, radiometric | – | 50 nM | 19.3
Ic1cccc2cnccc12 | PARP3 | enzyme activity, inhibitor | – | 10 µM | 7
CNC(=O)c1cc2c(Oc3ccc(NC(=O)C4(C(=O)Nc5ccc(F)cc5)CC4)cc3)ccnc2cc1OC | Hepatocyte growth factor receptor (MET, Homo sapiens, UniProt P08581, Y1230H) | enzyme activity, inhibitor, radiometric | – | 1 µM | 99
O=C1N=C(N2CCCCN2)S/C1=C\c1ccc(F)cc1O | Corticotropin-releasing factor receptor 1 (CRHR1, Homo sapiens, UniProt P34998) | ligand displacement, radioligand | – | 10 µM | < 10
O=C1CCCc2ccc(F)cc2N1 | PARP3 | enzyme activity, inhibitor | – | 10 µM | 0
COc1ccc2c(c1)C(CC(=O)O)=C/C2=C\c1ccc(SC)cc1 | Prostaglandin G/H synthase 2 (Ptgs2, Mus musculus, UniProt Q05769) | enzyme activity, inhibitor | – | 4 µM | 8
COc1cc(NC(C)=O)c(Cl)cc1C(=O)Nc1nccs1 | ADRA1B | cell-free assay | – | 10 µM | 4.3
CN(C)C1CCN(CC#Cc2nn(C3CCCC3)c3nc(NCc4ccccc4)ncc23)C1 (centres unmarked) | Macrophage colony-stimulating factor 1 receptor (CSF1R, Homo sapiens, UniProt P07333) | enzyme activity, inhibitor, FRET | – | 1 µM | 82
Cc1ccc(Nc2nccc(N(C)c3ccc4c(C)n(C)nc4c3)n2)cc1S(N)(=O)=O | Mapk1 | enzyme activity, inhibitor | – | 10 µM | 3
Nc1ccc2c(c1)CCCn1nnnc1-2 | PARP3 | enzyme activity, inhibitor | – | 10 µM | 0
CCN(CC)c1ccc(C2Nc3ccc(C(=O)c4ccccc4)cc3NC3=C2C(=O)CC(C)(C)C3)cc1 (centres unmarked) | ADRA1B | ligand displacement, radioligand | – | 10 µM | -5
COc1cc(CCN2CCN(CCCc3ccccc3)CC2)ccc1O | Sodium-dependent dopamine transporter (Slc6a3, Mus musculus, UniProt Q61327) | ligand displacement, radioligand | – | 10 µM, cell membranes | 20
CCN1CCN(Cc2ccc(NC(=O)c3ccc(C)c(Oc4ccnc5[nH]ccc45)c3)cc2C(F)(F)F)CC1 | Microtubule-associated serine/threonine-protein kinase 4 (MAST4, Homo sapiens, UniProt O15021) | target engagement in cells, inhibitor, chemoproteomics | Huh-7 | 1 µM | -11.5
CC/C(=N\NC(=O)NCc1cccc(O)c1)c1ccc(O)c(C)c1O | cAMP-dependent protein kinase catalytic subunit gamma (PRKACG, Homo sapiens, UniProt P22612) | enzyme activity, inhibitor | – | 0.1 µM | 91
